Reference: ChEMBL document CHEMBL1687889, “Antitumor agents. 284. New desmosdumotin B analogues with bicyclic B-ring as cytotoxic and antitubulin agents” (J Med Chem, 2011)
Active and inactive are the calls of the source. The calls are words filed in the database; no cut-off is given here.

How the values were obtained:
HepG2 [1] = assay: Antiproliferative activity against human HepG2 cells after 3 days by sulforhodamine B assay; type: functional; details: HepG2, 72 h
Method in brief: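 Sulforhodamine B assay over 3 days in culture, with at most 0.5% v/v DMSO. Attached cells fixed in cold 50% TCA, stained with 0.4% SRB, and the dye solubilized. Absorbance read at 562 nm. GI50 is the concentration causing a 50% fall in absorbance relative to untreated cells.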

A549 = assay: Antiproliferative activity against human A549 cells after 3 days by sulforhodamine B assay; type: functional; details: A549, 72 h
Method in brief: (§1)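 Cells grown in RPMI-1640 with 25 mM HEPES, 0.25% sodium bicarbonate, 10% FBS and 100 μg/mL kanamycin. Exposed to compound for 3 days, with at most 0.5% v/v DMSO. Attached cells fixed in cold 50% TCA, stained with 0.4% sulforhodamine B, and the bound dye solubilized. A562 read. GI50 is the concentration giving a 50% absorbance drop versus untreated cells.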

KB = assay: Antiproliferative activity against human KB cells after 3 days by sulforhodamine B assay; type: functional; details: 72 h; method in brief: as §1
MCF7 [2] = assay: Antiproliferative activity against human MCF7 cells after 3 days by sulforhodamine B assay; type: functional; details: MCF7, 72 h
PC-3 = assay: Antiproliferative activity against human PC3 cells after 3 days by sulforhodamine B assay; type: functional; details: PC-3, 72 h
[3] = Antiproliferative activity against human KBVIN cells after 3 days by sulforhodamine B assay; type: functional; details: 72 h; method in brief: as §1
HCT-8 [4] = assay: Antiproliferative activity against human HCT8 cells after 3 days by sulforhodamine B assay; type: functional; details: HCT-8, 72 h; method in brief: as §1
DU-145 = assay: Antiproliferative activity against human DU145 cells after 3 days by sulforhodamine B assay; type: functional; details: DU-145, 72 h
[5] = Inhibition of tubulin assembly after 20 mins by turbidimetric assay; details: read-out: IC50
Method in brief: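 Turbidimetry at 350 nm. 10 μM (1.0 mg/mL) tubulin preincubated with compound for 15 min at 30 °C without GTP, then chilled, and 0.4 mM GTP added. Turbidity followed for 20 min at 30 °C after a temperature jump from 0 °C. IC50 is the concentration halving the turbidity increase relative to control.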

[6] = Displacement of [3H]colchicine from tubulin at 5 uM for 10 mins
Method in brief: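 1.0 μM tubulin incubated with 5.0 μM [3H]colchicine and 5.0 μM inhibitor for 10 min at 37 °C, when control samples reach about 40–60% of maximal colchicine binding. Result given as percent inhibition of colchicine binding.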

HCT-8 [7] = assay: Antiproliferative activity against human HCT8 cells at 20 ug/ml after 3 days by sulforhodamine B assay; type: functional, cell-based
MCF7 [8] = assay: Antiproliferative activity against human MCF7 cells at 20 ug/ml after 3 days by sulforhodamine B assay; type: functional, cell-based
HepG2 [9] = assay: Antiproliferative activity against human HepG2 cells at 20 ug/ml after 3 days by sulforhodamine B assay; type: functional, cell-based

GI50 (HepG2 [1]) [µM]	GI50 (A549) [µM]	GI50 (KB) [µM]	GI50 (MCF7 [2]) [µM]	GI50 (PC-3) [µM]	GI50 (HCT-8 [4]) [µM]	GI50 (DU-145) [µM]	IC50 [5] [µM]	inhibition [6] [%]	SMILES	GI50 [3] [µM]	Activity (HCT-8 [7])	Activity (MCF7 [8])	Activity (HepG2 [9])
14.5	4.77	9.13	11	10.8	7.68	–	–	–	CCC1=C(OC)C(CC)(CC)c2oc(-c3cccc4ccccc34)c(Br)c(=O)c2C1=O	9.96	–	–	–
30.6	42.2	26.4	–	38	42.2	31.7	–	–	CCC1=C(O)c2c(oc(-c3csc4ccc(Br)cc34)cc2=O)C(CC)(CC)C1=O	10.6	–	–	–
2.06	1.55	1.55	1.55	1.03	1.03	–	2.3	43	CCC1=C(O)c2c(oc(-c3cccc4ccccc34)cc2=O)C(CC)(CC)C1=O [2-(NAPHTHALEN-1-YL)-6,8,8-TRIETHYL DESMOSDUMOTIN B]	0.77	–	–	–
9.02	7.99	5.93	–	12.6	9.28	–	–	–	CCC1=C(O)C2=C(OC(c3cccc4ccccc34)CC2=O)C(CC)(CC)C1=O (stereo unspecified)	3.87	–	–	–
0.57	0.23	0.11	–	0.91	1.08	–	2.4	69	CC1=C(O)c2c(oc(-c3csc4ccccc34)cc2=O)C(C)(C)C1=O	0.09	–	–	–
19.3	18.1	18.1	15.7	8.45	–	–	–	–	CCC1=C(O)c2c(oc(-c3ccc(-c4ccccc4)cc3)cc2=O)C(CC)(CC)C1=O	12.1	inactive	–	–
13.4	16.8	10.8	8.37	4.78	12	–	–	–	CCC1=C(O)c2c(oc(-c3ccc4cc(OC)ccc4c3)cc2=O)C(CC)(CC)C1=O	9.57	–	–	–
20.7	16.7	11.2	20.9	14.7	11.7	–	–	–	CCC1=C(OC)C(CC)(CC)c2oc(-c3cccc4ccccc34)cc(=O)c2C1=O	9.7	–	–	–
4.59	6.04	2.17	3.62	6.04	2.42	–	–	–	CCC1=C(O)c2c(oc(-c3ccc4c5c(cccc35)CC4)cc2=O)C(CC)(CC)C1=O	1.93	–	–	–
11.8	26.2	18.3	11.3	5.24	13.1	–	–	–	CCC1=C(O)c2c(oc(-c3ccc4c(c3)OCO4)cc2=O)C(CC)(CC)C1=O	17	–	–	–
1.9	5.84	2.49	–	3.81	11.2	0.74	–	–	CCC1=C(O)c2c(oc(-c3cccc4ccsc34)cc2=O)C(CC)(CC)C1=O	0.94	–	–	–
1.33	1.25	0.61	–	13.3	2.56	–	2.5	37	CC1=C(O)c2c(oc(-c3ccc(C)c4ccccc34)cc2=O)C(C)(C)C1=O	0.72	–	–	–
8.42	1.86	1.41	3.22	16.6	8.17	–	–	–	CCC1=C(O)c2c(oc(-c3cccc4ccccc34)cc2=O)C(CC)(CC)C1=S	2.7	–	–	–
23.7	–	0.76	–	1.5	1.3	–	3.7	36	CC1=C(O)c2c(oc(-c3ccc4c(c3)OCCO4)cc2=O)C(C)(C)C1=O	0.65	–	–	–
1.52	1.52	1.26	1.89	1.52	2.27	–	6.5	33	CCC1=C(O)c2c(oc(-c3ccc4c(c3)OCCO4)cc2=O)C(CC)(CC)C1=O	1.14	–	–	–
14.9	12.8	15.4	19.3	12.8	12.8	–	–	–	CCC1=C(O)c2c(oc(-c3cnc4ccccc4c3)cc2=O)C(CC)(CC)C1=O	14.9	–	–	–

GI50 (HepG2 [1]) [µM]	GI50 (A549) [µM]	GI50 (KB) [µM]	GI50 (MCF7 [2]) [µM]	GI50 (PC-3) [µM]	GI50 (HCT-8 [4]) [µM]	GI50 (DU-145) [µM]	IC50 [5] [µM]	inhibition [6] [%]	SMILES	GI50 [3] [µM]	Activity (HCT-8 [7])	Activity (MCF7 [8])	Activity (HepG2 [9])
–	23.3	18.6	–	17.4	23.3	–	–	–	CCCC1=C(O)c2c(oc(-c3cccc4ccccc34)cc2=O)C(CCC)(CCC)C1=O	–	–	inactive	inactive
17.7	9.79	4.5	–	28	15.6	–	–	–	CCC1=C(O)c2c(oc(-c3coc4ccccc34)cc2=O)C(CC)(CC)C1=O	2.09	–	–	–
> 25	> 25	> 25	–	> 25	> 25	> 25	–	–	CCC1=C(O)c2c(oc(-c3sc4ccccc4c3C)cc2=O)C(CC)(CC)C1=O	> 25	–	–	–
24.8	66	11.3	–	51.9	19.6	21.5	–	–	CCC1=C(O)c2c(oc(-c3c(OC)ccc4sccc34)cc2=O)C(CC)(CC)C1=O	11.1	–	–	–
–	0.007	0.004	–	–	0.036	–	–	–	CC[C@]1(O)C[C@H]2CN(CCc3c([nH]c4ccccc34)[C@@](C(=O)OC)(c3cc4c(cc3OC)N(C=O)[C@H]3[C@@](O)(C(=O)OC)[C@H](OC(C)=O)[C@]5(CC)C=CCN6CC[C@]43[C@@H]65)C2)C1 [VINCRISTINE]	9.09	–	–	–
15.1	17.2	14.8	–	5.82	5.82	–	–	–	CCC1=C(O)c2c(oc(-c3cc4ccccc4o3)cc2=O)C(CC)(CC)C1=O	14.6	–	inactive	–
16.7	17.4	19.9	13.7	12.4	17.4	–	–	–	CCC1=C(O)c2c(oc(-c3c(C)ccc4ccccc34)cc2=O)C(CC)(CC)C1=O	19.9	–	–	–
21.7	5.63	18.7	17.4	20.5	15.9	–	–	–	CCC1=C(O)c2c(oc(-c3cn(C)c4ccccc34)cc2=O)C(CC)(CC)C1=O	2.81	–	–	–
> 98	> 98	53.9	–	> 98	93.1	> 98	–	–	CCC1=C(O)c2c(oc(-c3csc4ccc(C)cc34)cc2=O)C(CC)(CC)C1=O	> 98	–	–	–
> 25	> 25	11.2	–	> 25	> 25	10.4	–	–	CCC1=C(O)c2c(oc(-c3ccc4sccc4c3)cc2=O)C(CC)(CC)C1=O	> 25	–	–	–
1.48	1.48	1.67	3.59	2.39	3.35	–	2.7	31	CCC1=C(O)c2c(oc(-c3ccc(OC)c4ccccc34)cc2=O)C(CC)(CC)C1=O	1.56	–	–	–
24.1	5.95	7.38	14.1	24.1	13.3	–	–	–	CCC1=C(O)c2c(oc(-c3cccc4ccccc34)cc2=S)C(CC)(CC)C1=S	5.95	–	–	–
1.24	0.5	0.47	0.75	2.49	0.62	–	2.7	50	CCC1=C(O)c2c(oc(-c3ccc(C)c4ccccc34)cc2=O)C(CC)(CC)C1=O	0.27	–	–	–
15.7	14	11.2	15.2	3.81	19	–	–	–	CCC1=C(O)c2c(oc(-c3cc4ccccc4s3)cc2=O)C(CC)(CC)C1=O	9.9	–	–	–
–	1.73	0.29	1.73	1.45	1.16	–	–	–	CC1=C(O)c2c(oc(-c3cccc4ccccc34)cc2=O)C(C)(C)C1=O [2-(NAPHTHALEN-1-YL)DESMOSDUMOTIN B]	0.58	–	–	–

SMILES	GI50 (HepG2 [1]) [µM]	GI50 (A549) [µM]	GI50 (KB) [µM]	GI50 (MCF7 [2]) [µM]	GI50 (PC-3) [µM]	GI50 (HCT-8 [4]) [µM]	GI50 (DU-145) [µM]	IC50 [5] [µM]	inhibition [6] [%]	GI50 [3] [µM]	Activity (HCT-8 [7])	Activity (MCF7 [8])	Activity (HepG2 [9])
CCC1=C(O)c2c(oc(-c3cc4ccccc4c4ccccc34)cc2=O)C(CC)(CC)C1=O [6,8,8-TRIETHYL-2-(PHENANTHREN-9-YL) DESMOSDUMOTIN B]	–	18.3	11.4	9.13	13.7	12.8	–	–	–	9.82	–	–	–
